Screening data from PubChem.
CaV13 ICDI inh – Primary screen for inhibitors of IQ motif and Ca2+-dependent inactivation inhibitor domain binding in CACNA1D, Förster resonance energy transfer in living cells, …. HEK cells, CFP/YFP FRET ICDI-IQ, plate reader, 10 min; percent FRET-ratio fall versus neutral wells. inhibition, % at 12.3 µM. 340,000 tested, 0.098% active;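 active = mean replicate inhibition of at least 30% and at least 1% of replicates passing that level; inconclusive = only one of the two criteria is met; inactive = neither criterion is met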;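 note: 0% = median of the neutral control wells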
SIRT5 inh – sirtuin-5 (human) deacylase inhibition; Purified SirT5, succinyl-peptide AMC, trypsin-coupled fluorescence; inhibition, % at 15 µM; Q9NXA8; 330,000 tested, 1.1% active; in the data active = inhibition above about 15%; inconclusive = no clear call, values can overlap the other calls
DENV2 CPE – DENV2-induced cell death inhibition. DENV2-infected cells, cytopathic effect rescue, plate reader. CPE inhibition, % at 9.99 µM. 350,000 tested, 1.7% active. AID 651640; in the data active = CPE inhibition above about 20%, passing the limit was not always enough; inconclusive = no clear call, values can overlap the other calls; tested in BHK-21 cells;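 note: 0% = median of neutral control wells and 100% = median of positive control wells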
S100A4 MyoIIA – inhibitors of human S100A4 binding to myosin IIA peptide. S100A4/TAMRA-MyoIIA peptide fluorescence polarization. P26447. inhibition, % at 10.7 µM. 360,000 tested, 0.14% active;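 active = mean inhibition of at least 70% across replicates, with every replicate also reaching that level; inconclusive = mean inhibition reaches 70% but some replicates fall short; inactive = mean inhibition below 70%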
Target sequence (P26447 whole entry, looked up): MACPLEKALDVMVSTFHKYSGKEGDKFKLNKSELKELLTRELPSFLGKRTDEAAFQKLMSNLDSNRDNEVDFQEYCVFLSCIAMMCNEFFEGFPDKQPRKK
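incubation = readout 5 min after mixing, signal stable up to 60 min | system = S100A4 monomer protein | buffer or medium = HEPES pH 7.2 with CaCl2, KCl, NaCl, DTT, Triton | benchmarks = neutral control DMSO, positive control TFP | also added = fluorescent myosin IIA peptide, 5 nM | compound dosing = one concentration per compound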
AF4-AF9 inh – inhibitors of human MLL-AF4/AF9 interaction; inhibition, % at 10 µM; P42568; AlphaScreen, biotin-AF4 peptide binding to FLAG-AF9; 350,000 tested, 0.47% active;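 active = every replicate reaching a set inhibition limit, whatever the replicate mean, cut at about 25% in these data; inconclusive = mean inhibition reaches that limit but some replicates miss it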;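 note: 0% = plate neutral control median and 100% = total signal loss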
Target sequence (P42568 whole entry, looked up): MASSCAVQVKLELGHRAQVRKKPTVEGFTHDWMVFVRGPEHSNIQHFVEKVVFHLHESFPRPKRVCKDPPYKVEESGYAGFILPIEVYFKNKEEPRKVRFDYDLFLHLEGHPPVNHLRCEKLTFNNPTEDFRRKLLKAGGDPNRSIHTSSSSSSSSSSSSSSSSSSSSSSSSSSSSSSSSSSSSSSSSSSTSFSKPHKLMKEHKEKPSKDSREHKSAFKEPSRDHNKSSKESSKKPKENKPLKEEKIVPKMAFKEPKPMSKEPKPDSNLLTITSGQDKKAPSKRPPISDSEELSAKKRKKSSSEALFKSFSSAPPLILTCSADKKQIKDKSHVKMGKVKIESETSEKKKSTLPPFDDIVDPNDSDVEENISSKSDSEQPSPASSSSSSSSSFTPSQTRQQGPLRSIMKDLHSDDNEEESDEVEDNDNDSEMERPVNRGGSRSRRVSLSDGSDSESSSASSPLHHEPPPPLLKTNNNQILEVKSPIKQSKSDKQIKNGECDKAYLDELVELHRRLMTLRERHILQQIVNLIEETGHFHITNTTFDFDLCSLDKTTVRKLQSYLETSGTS
* = called active by the depositor; ? = inconclusive; . = not tested or not shown; ! = not confirmed by another sample. The list is not random: actives were taken first. Their share in the collection is about 2.7%.

SMILES | CaV13 ICDI inh | SIRT5 inh | DENV2 CPE | S100A4 MyoIIA | AF4-AF9 inh
CN(C(=O)c1ccc(NC(=O)Cc2ccc(NC(=O)C3CCN(C(=O)C4CCC4)CC3)cc2)cc1)C1CC1 | -8 | . | -7 | 44 | .
CC(C)CC#Cc1ccc([C@@H]2[C@@H](CO)N3C(=O)CN(C(=O)c4cnccn4)C[C@H]23)cc1 | . | 1 | -1 | -5 | 1
C[C@H](CO)N1C[C@H](C)[C@@H](CN(C)S(C)(=O)=O)Oc2ccc(NC(=O)CCN3CCOCC3)cc2C1=O | -4 | 23*! | -4 | 5 | 1
COc1cccc(CN2[C@H](CO)[C@H](c3ccccc3)C23CN(C(=O)C2CCOCC2)C3)c1 | . | -2 | -10 | -3 | 0
Cc1noc(C)c1-c1ccc(C(=O)Nc2cccc(C(F)(F)F)c2)c2occc12 | -5 | 19* | -12 | 16 | -5
Cc1cc(C)n2c(NC3CCCC3)c(-c3cccnc3)nc2n1 | -10 | . | 22* | -2 | -1
CN(C)CCCNC(=O)C[C@@H]1C=C[C@H](NS(=O)(=O)c2ccccc2)[C@@H](CO)O1 | . | 15* | -4 | -1 | 2
C[C@H](CO)N1C[C@H](C)[C@H](CN(C)C(=O)Nc2ccccc2)Oc2ncc(-c3ccc(F)cc3)cc2C1=O | . | 3 | 5 | 3 | -3
CCOc1ccc(NN=C(C(=O)OC)C(=O)OC)c([N+](=O)[O-])c1 | -12 | -5 | 37* | 35 | -1
CCN1CCN(CC(=O)Nc2nc3ccccc3s2)CC1 | -2 | 1 | 3 | 4 | 0
Cc1ccccc1S(=O)(=O)N1CC[C@@H]2[C@H]1c1cc(-c3ccccc3F)ccc1N[C@@H]2CO | . | 1 | -13 | -11 | -7
CC(C)C[C@@H](CO)NS(=O)(=O)c1c(F)cccc1F | -10 | 0 | 49* | -2 | -3
S=C(NCCCCN(Cc1ccc(Cl)cc1)c1ccc(Br)cn1)NCCCc1cnc[nH]1 | -4 | -5 | ? | -5 | 15
O=C(C[C@@H]1CC[C@@H]2[C@H](COC[C@@H](O)CN2C(=O)Nc2cccc(F)c2)O1)NCc1ccccc1F | . | 5 | ? | 25 | -5
CN1CCN(C(=O)C[C@H]2CC[C@H]3[C@@H](COc4ccc(NC(=O)C5CCCCC5)cc4C(=O)N3C)O2)CC1 | . | -1 | 4 | 3 | -13
COC(=O)C[C@@H]1CC[C@@H]2[C@H](COc3ccc(NC(=O)c4ccccc4F)cc3C(=O)N2C)O1 | . | 8 | -4 | -5 | -1
O=C(/C=C/Nc1ccccc1)c1ccc(Cl)cc1Cl | -3 | -5 | -3 | -3 | 8
CC(C)(C)NC(=O)C(c1cc2ccccc2o1)n1c(-c2ccc(-c3ccccc3)cc2)nc2ccccc21 (configuration not stated) | -8 | -2 | 7 | -8 | .
COc1ccc(NC(=O)Nc2ccc3c(c2)C(=O)N([C@H](C)CO)C[C@@H](C)[C@@H](CN(C)Cc2ccc(C(=O)Nc4ccccc4N)cc2)O3)cc1 | . | 7 | -2 | 10 | -2
C[C@@H]1CN([C@@H](C)CO)C(=O)c2cc(/C=C/c3ccccc3)cnc2O[C@@H]1CN(C)S(=O)(=O)c1ccc(F)cc1 | -4 | 32*! | 4 | -2 | 1
COc1ccc(NC(=O)Nc2ccc3c(c2)C(=O)N([C@H](C)CO)C[C@H](C)[C@H](CN(C)C(=O)NC(C)C)OCCCC[C@H](C)O3)cc1 | . | -5 | 33* | 11 | 0
C[C@H](CO)N1C[C@H](C)[C@@H](CN(C)CC2CCCCC2)Oc2c(NS(=O)(=O)c3cn(C)cn3)cccc2C1=O | -5 | -1 | -3 | 10 | 2
CCc1nc2ccc(C(=O)N(CC)CCN(C)C)cn2c1N(CC)C(=O)NCCc1ccccc1 | -7 | 29* | -11 | 1 | 2
C[C@@H]1CN([C@H](C)CO)C(=O)c2cc(C3=CCCC3)cnc2O[C@H]1CN(C)C(=O)Nc1ccc(C(F)(F)F)cc1 | . | 2 | 4 | -4 | 0
O=C(C[C@H]1CC[C@H]2[C@@H](COC[C@@H](O)CN2C(=O)C2CCCC2)O1)NCc1ccncc1 | . | -3 | 9 | -2 | -1
SMILES | CaV13 ICDI inh | SIRT5 inh | DENV2 CPE | S100A4 MyoIIA | AF4-AF9 inh
CN(C)CC(=O)N1CCCCN2[C@H](CO)[C@H](c3ccc(-c4cccc(C(=O)N(C)C)c4)cc3)[C@@H]2C1 | . | 1 | -7 | -37 | -3
COc1ccc2c3c([nH]c2c1)[C@@H](CO)N(Cc1nccs1)CC31CN(Cc2ccncc2)C1 | . | -1 | 54* | 13 | 7
O=C(O)CNC(=O)/C(=C/c1cccc([N+](=O)[O-])c1)NC(=O)c1ccco1 | -4 | 1 | -12 | -6 | 2
COc1ccc(C(=O)C2CCN(C(=S)NCCc3ccccc3)CC2)cc1 | -6 | 16* | -2 | -8 | 1
CCCc1c(C)[nH]c2ccc(C(=O)O)cc2c1=S | -4 | 26* | 19 | -5 | -2
COc1ccc(S(=O)(=O)N(C)C[C@@H]2Oc3c(NS(C)(=O)=O)cccc3C(=O)N([C@@H](C)CO)C[C@H]2C)cc1 | -3 | 20*! | -8 | -13 | -2
CC(=O)Nc1ccc(S(=O)(=O)Nc2ccc(-n3cnnn3)cc2)cc1 | -5 | 23* | 17 | 1 | 1
Cc1ccccc1S(=O)(=O)N1CC[C@@H]2[C@H](CO)Nc3ccc(-c4ccccc4F)cc3[C@@H]21 | . | 1 | 43* | 1 | -3
COc1ccc(NC(=O)Nc2ccc3c(c2)CC(=O)N([C@H](C)CO)C[C@@H](C)[C@@H](CN(C)S(=O)(=O)c2cn(C)cn2)O3)cc1 | . | 2 | -5 | -11 | -2
CCCN=CC1=C(O)CC(c2ccccc2)CC1=O (configuration not stated) | -5 | . | . | . | .
COCC#Cc1ccc2c(c1)O[C@@H](CN(C)CC1CCCC1)[C@H](C)CN([C@@H](C)CO)S2(=O)=O | . | 24* | 10 | -10 | 3
Cc1noc(C)c1NC(=O)N(C)C[C@H]1Oc2c(cccc2N(C)C)C(=O)N([C@@H](C)CO)C[C@H]1C | . | -1 | 16 | 0 | -4
C[C@@H]1CN([C@H](C)CO)C(=O)Cc2cc(NS(=O)(=O)c3cn(C)cn3)ccc2O[C@@H]1CN(C)Cc1ccc(C(F)(F)F)cc1 | . | -3 | -3 | 11 | -1
COCC(=O)Nc1ccc2c(c1)C(=O)N(C)C[C@@H](OC)[C@H](C)CN(Cc1cc(F)ccc1F)[C@@H](C)CO2 | . | 2 | 2 | -17 | 3
